ChEMBL document CHEMBL4014325
Active and inactive are the calls of the source. The calls are words filed in the database; no cut-off is given here.

Assays:
[1] = target: T1, Anoctamin-1 (Mus musculus) (UniProt Q8BHY3); test: Inhibition of TMEM16A in CD1 mouse ileum assessed as reduction in intestinal smooth muscle contraction
T1 sequence (whole entry): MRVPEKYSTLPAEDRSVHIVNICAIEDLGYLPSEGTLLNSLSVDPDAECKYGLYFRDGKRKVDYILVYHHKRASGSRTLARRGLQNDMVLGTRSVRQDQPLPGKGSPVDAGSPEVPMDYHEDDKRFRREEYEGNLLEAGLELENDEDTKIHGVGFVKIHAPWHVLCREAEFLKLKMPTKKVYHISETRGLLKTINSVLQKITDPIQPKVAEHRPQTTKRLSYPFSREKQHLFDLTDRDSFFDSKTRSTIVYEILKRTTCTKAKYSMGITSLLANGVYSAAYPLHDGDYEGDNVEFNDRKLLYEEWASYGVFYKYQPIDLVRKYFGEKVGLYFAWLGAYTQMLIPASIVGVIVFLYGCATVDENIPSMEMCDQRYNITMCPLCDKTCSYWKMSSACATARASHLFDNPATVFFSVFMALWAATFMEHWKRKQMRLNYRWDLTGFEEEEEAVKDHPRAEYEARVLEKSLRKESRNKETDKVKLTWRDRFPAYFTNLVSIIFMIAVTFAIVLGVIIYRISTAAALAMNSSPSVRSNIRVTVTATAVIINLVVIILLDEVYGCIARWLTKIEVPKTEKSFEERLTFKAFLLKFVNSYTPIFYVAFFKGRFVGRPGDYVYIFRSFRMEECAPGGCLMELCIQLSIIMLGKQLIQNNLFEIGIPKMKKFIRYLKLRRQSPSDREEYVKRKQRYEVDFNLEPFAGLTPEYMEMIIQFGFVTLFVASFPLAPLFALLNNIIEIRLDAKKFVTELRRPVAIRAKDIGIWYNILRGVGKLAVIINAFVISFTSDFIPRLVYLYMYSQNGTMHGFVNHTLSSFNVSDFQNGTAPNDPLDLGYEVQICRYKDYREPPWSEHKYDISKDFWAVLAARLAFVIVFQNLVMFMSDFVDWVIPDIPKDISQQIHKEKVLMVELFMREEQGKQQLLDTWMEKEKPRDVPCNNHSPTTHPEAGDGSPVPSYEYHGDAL
Method in brief: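 Ileal segments of ~2 cm from adult CD1 mice killed by avertin overdose (200 mg/kg), ends tied, mounted on a force transducer. […] Stabilised 60 min at 0.5 g resting tension with changes every 15 min. Compound added to the bath; spontaneous isometric contractions recorded; three separate experiments.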

[2] = Stability of compound in aqueous solution at 100 uM after 1 day by ESI-LCMS analysis; assay type: physicochemical; details: read-out: Stability
Method in brief: (§1)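 Duplicate samples of 100 μM compound in H₂O (20% DMSO) with 100 μM 5-chloro-3-phenyl-2,1-benzisoxazole as internal standard. Kept at 25 °C for 3 days and analysed daily by ESI-LCMS for the parent compound and the oxalamic acid degradation product.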

[3] = target: T2, Anoctamin-1 (Homo sapiens) (UniProt Q5XXA6); details: 1 uM
T2 sequence (whole entry): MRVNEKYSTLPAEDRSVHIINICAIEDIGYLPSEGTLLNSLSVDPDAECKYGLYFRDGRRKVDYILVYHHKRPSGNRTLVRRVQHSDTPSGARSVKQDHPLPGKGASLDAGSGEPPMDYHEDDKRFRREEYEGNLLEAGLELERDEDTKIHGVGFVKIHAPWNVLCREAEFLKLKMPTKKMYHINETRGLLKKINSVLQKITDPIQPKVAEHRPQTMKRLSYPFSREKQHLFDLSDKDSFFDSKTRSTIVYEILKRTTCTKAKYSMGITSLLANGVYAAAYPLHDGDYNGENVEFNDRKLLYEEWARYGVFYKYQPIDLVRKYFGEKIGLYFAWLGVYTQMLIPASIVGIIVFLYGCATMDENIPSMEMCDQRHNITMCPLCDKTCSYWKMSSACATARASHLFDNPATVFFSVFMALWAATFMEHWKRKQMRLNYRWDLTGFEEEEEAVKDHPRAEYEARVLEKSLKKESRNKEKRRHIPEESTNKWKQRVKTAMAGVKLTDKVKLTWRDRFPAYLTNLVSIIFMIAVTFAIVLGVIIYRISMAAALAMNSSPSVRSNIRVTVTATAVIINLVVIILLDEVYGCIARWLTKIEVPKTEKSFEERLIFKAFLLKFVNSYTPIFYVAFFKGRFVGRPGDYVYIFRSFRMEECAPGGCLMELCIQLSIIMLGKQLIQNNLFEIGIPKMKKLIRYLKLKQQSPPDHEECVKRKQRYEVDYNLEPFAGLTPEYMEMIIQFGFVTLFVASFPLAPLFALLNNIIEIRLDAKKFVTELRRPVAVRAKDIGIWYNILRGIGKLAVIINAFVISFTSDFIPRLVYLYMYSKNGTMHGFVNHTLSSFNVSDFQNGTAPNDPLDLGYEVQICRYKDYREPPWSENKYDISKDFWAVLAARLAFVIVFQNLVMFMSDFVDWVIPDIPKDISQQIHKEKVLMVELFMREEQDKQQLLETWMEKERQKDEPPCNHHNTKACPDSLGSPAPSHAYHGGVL

[4] = target: T2, Anoctamin-1 (Homo sapiens); details: 250 nM
[5] = Cytotoxicity against human HT-29 cells assessed as cell survival at 5 uM after 8 hrs by alamar blue assay relative to control; assay type: cell-based; details: read-out: Survival
Method in brief: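 Cells cultured overnight, then exposed to compound at 5 μM for 8 h. Viability read by Alamar Blue per kit instructions. Table reports n=3.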

[6] = target: T2, Anoctamin-1 (Homo sapiens); details: 1 uM; remark: listed apart in the source
[7] = Kinetic aqueous solubility of compound in PBS by titration method; assay type: physicochemical; details: buffer
Method in brief: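 Increasing quantities of a 30 mM DMSO stock added to 2 mL aliquots of PBS. Kinetic solubility taken from the titration point.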

[8] = Stability of compound in aqueous solution at 100 uM after 2 days by ESI-LCMS analysis; assay type: physicochemical; details: read-out: Stability; method in brief: as §1
[9] = Metabolic stability in rat liver microsomes assessed as compound remaining in presence of NADPH at 10 uM after 180 mins by LC/MS analysis; assay type: ADME, microsome; details: read-out: Stability
Method in brief: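 10 μM compound shaken at 37 °C with rat liver microsomes (1 mg protein/mL) in 100 mM potassium phosphate buffer with 1 mM NADPH, sampled at 2–180 min. Quenched on ice with ice-cold ethyl acetate, centrifuged, supernatant dried and redissolved. Parent compound quantified by C₁₈ reverse-phase LC/MS (5–95% acetonitrile gradient); mean ± SEM, n=3.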

[10] = target: T2, Anoctamin-1 (Homo sapiens); details: 1 uM; remark: listed apart in the source
[11] = target: T2, Anoctamin-1 (Homo sapiens); details: 250 nM; remark: listed apart in the source
[12] = Stability of compound in DMSO; assay type: physicochemical
[13] = target: Cystic fibrosis transmembrane conductance regulator (Homo sapiens) (UniProt P13569); test: Inhibition of human wild type CFTR expressed in FRT cells co-expressing halide sensitive YFP-H148Q assessed as reduction in forskolin induced cAMP activated chloride conductance by measuring decrease in iodide influx after 15 mins by fluorescence assay; assay type: cell-based
Method in brief: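 FRT cells co-expressing YFP and wild-type CFTR, washed with PBS. Incubated 15 min with compound in PBS containing 20 μM forskolin. Plate reader baseline 2 s, then 12 s after rapid addition of I⁻-containing solution; initial I⁻ influx rate computed.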

Sequence of Cystic fibrosis transmembrane conductance regulator (Homo sapiens) (P13569 whole entry, looked up): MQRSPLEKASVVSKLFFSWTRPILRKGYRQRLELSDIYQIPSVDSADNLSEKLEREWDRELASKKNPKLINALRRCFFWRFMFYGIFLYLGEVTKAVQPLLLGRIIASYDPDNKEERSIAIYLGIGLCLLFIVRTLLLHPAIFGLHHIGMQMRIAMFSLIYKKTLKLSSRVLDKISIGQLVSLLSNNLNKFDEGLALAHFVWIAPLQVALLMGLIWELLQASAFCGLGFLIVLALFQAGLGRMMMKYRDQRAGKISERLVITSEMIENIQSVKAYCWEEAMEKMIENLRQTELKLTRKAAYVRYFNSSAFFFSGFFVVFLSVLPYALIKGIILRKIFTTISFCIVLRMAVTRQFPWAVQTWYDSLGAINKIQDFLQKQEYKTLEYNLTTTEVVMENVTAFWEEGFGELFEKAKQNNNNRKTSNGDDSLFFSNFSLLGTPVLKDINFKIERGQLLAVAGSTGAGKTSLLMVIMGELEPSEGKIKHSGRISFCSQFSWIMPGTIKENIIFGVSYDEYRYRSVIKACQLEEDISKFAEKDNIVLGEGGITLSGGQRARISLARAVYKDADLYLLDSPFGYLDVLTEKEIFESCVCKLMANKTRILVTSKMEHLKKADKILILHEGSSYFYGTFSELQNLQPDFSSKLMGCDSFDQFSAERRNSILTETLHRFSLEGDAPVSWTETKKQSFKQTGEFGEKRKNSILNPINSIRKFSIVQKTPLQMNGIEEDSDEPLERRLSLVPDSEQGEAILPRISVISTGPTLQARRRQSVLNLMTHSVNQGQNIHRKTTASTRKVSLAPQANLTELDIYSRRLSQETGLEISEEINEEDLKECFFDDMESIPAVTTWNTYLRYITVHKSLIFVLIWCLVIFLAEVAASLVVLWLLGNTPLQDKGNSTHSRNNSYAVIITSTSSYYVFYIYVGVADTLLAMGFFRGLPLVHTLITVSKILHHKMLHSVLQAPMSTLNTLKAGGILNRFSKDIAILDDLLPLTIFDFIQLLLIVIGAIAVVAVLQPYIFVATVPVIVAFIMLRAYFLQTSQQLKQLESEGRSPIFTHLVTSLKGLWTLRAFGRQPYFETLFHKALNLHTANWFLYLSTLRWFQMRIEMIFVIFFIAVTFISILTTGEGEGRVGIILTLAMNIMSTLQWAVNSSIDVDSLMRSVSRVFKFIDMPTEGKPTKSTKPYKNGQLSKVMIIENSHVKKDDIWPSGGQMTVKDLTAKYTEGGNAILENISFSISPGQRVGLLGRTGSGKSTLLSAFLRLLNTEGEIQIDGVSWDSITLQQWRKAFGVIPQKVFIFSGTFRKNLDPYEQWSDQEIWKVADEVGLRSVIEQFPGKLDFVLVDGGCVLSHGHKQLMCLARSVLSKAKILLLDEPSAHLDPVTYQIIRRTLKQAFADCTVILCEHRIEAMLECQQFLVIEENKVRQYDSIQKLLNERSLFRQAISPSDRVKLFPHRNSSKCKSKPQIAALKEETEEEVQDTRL

SMILES: Cc1ccccc1NC(=O)c1c(NC(=O)C(F)(F)Br)sc2c1CCCCC2
- inhibition [1]: Dose-dependent effect
- remaining at 24 h, 100 µM [2]: 72%
- inhibition [3]: Active
- inhibition [4]: inactive
- viability at 8 h, 5 µM [5]: 97%
- inhibition [6]: Active
- Kinetic_solubility [7]: 40 µg/mL
- remaining at 48 h, 100 µM [8]: 30%
- remaining at 3 h, 10 µM [9]: 30%
- inhibition [10]: Active
- inhibition [11]: Active
- Stability [12]: > 6 months
- inhibition [13]: inactive
